We go through four compounds from PMC5935540 (Cell, 2018).

In data set [1] the test system is FK-506 binding protein family members (FKBP) 1A, 2, 3,4, and 5. Briefly: Arrayed affinity-selection/mass spectrometry binding assay, control compound. More on the design: species or system human. The note with it: control for the binder selection pipeline; FKBP1A highest signal.
A further data set relates to NSCLC cell line panel. Briefly: Cell viability dose response in NSCLC cell line panel. It is filed as cell-based, human. Put shortly: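 Viability read after 72 hrs of exposure to test compound at 5 µM, either alone or with HET-0016 at 100 nM. DMSO-treated cells serve as control.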
The conditions of data set [2]: no reference given; cited from earlier work.
In another data set the target is T1, ABCG2 (Homo sapiens, UniProt Q9UNQ0).
T1 sequence (Q9UNQ0 1-655): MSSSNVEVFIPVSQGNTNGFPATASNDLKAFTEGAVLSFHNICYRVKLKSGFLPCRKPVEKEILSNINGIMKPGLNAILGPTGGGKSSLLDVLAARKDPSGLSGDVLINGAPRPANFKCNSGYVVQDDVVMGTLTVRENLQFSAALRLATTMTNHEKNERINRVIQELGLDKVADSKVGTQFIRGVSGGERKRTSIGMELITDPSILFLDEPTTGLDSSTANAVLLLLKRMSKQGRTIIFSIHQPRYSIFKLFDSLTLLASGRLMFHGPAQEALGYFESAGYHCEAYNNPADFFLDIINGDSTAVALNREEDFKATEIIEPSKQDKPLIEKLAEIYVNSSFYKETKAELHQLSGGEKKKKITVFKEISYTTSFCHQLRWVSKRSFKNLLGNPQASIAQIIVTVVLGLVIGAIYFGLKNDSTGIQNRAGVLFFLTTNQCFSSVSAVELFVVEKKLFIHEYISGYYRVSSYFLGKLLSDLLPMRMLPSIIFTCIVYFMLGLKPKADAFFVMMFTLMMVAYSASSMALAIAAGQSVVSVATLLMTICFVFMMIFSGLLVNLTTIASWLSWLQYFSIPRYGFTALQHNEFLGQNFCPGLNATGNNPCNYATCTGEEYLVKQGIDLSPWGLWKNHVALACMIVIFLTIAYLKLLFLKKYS
Briefly: siRNA depletion of ABCG2 followed by THZ1 treatment. It is filed as cell-based. The following applies: ABCG2 depletion sensitized resistant cells; H157 cells, THZ1 50nM, 72 hrs.

Regarding `C=CC[C@@H]1/C=C(\C)C[C@H](C)C[C@H](OC)[C@H]2O[C@@](O)(C(=O)C(=O)N3CCCC[C@H]3C(=O)O[C@H](/C(C)=C/[C@@H]3CC[C@@H](O)[C@H](OC)C3)[C@H](C)[C@@H](O)CC1=O)[C@H](C)C[C@@H]2OC` [FK-506], the LC/MS binding signal result in data set [1] is given as “strongest signal”.

In the case of `CCCCc1ccc(N=CNO)c(C)c1` [HET0016], in the data set with NSCLC cell line panel (SW001286 5µM plus HET-0016 100nM, 72 hrs, two sensitive cell lines), the “effect on SW001286 toxicity” value was “rescued”.

For `CC(C)Oc1ccc(C(=O)N[C@H](CNC(=O)CN(C)C)Cc2ccc(-c3cn4cccc([C@H](C)O)c4n3)cc2)cc1Cl` [SW208097], in data set [2], the pharmacokinetics in humans result is “dose proportional pharmacokinetics”. The “sensitivity (ED50)” value in the data set with NSCLC cell line panel (cell lines with co-occuring mutations in TP53 and KEAP1) is “low nanomolar”.

Consider `CN(C)C/C=C/C(=O)Nc1ccc(C(=O)Nc2cccc(Nc3ncc(Cl)c(-c4c[nH]c5ccccc45)n3)c2)cc1` [THZ1], for which the “efflux transporter substrate status” value on ABCG2 is given as “ABCG2 substrate”.
